Source: ChEMBL document CHEMBL1275449, “Potent in vitro antifungal activities of naturally occurring acetylenic acids” (Antimicrob Agents Chemother, 2008)
Values after ≈ are worked out from the molar mass of the structure shown. Active and inactive are the calls of the source. No cut-off for these calls is given here.

Columns and labels:
[1] = system: Trichophyton mentagrophytes; assay: Antifungal activity against Trichophyton mentagrophytes ATCC MYA-4439 by CLSI method; type: functional, organism-based
Outline: (§1)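 Growth scraped from 1- to 6-week-old potato dextrose slants and filtered through Miracloth. Diluted in 5% Alamar blue-RPMI 1640 (MOPS pH 7.0) to 2.7 × 10⁴ CFU/ml. Eleven twofold dilutions in duplicate. Fluorescence at 544 nm excitation/590 nm emission read before and after 35°C, 5 days. IC50 fitted from percent growth. MIC taken as no detectable growth; MFC from clear or blue wells plated on PD agar.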

Trichophyton rubrum [2] = assay: Antifungal activity against Trichophyton rubrum ATCC MYA-4438 at 68.3 uM after 5 days by CLSI method; type: functional, organism-based
Candida albicans [3] = assay: Antifungal activity against Candida albicans ATCC 60193 at 68.3 uM after 48 hrs by CLSI method; type: functional, organism-based
Outline: (§2)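 Candida inocula came from 24–72-h SD agar colonies suspended in saline. They were diluted by OD630 standard curve into RPMI 1640 (0.2% dextrose, 0.03% glutamine, 0.165 M MOPS, pH 7.0) to 1.5 × 10³ CFU/ml. Compounds were run as 11 twofold dilutions in 20% DMSO-saline, in duplicate, at 35°C for 48 h, with OD530 read before and after. Percent growth at the top concentration, IC50, MIC, and MFC (SD agar plating) were derived.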

Candida albicans [4] = assay: Antifungal activity against Candida albicans ATCC 200955 at 68.3 uM after 48 hrs by CLSI method; type: functional, organism-based; outline: as §2
Candida parapsilosis [5] = assay: Antifungal activity against Candida parapsilosis ATCC 22019 after 48 hrs by CLSI method; type: functional, organism-based; conditions: Lodderomyces parapsilosis, ATCC 22019, 48 h
Outline: (§3)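 Yeast suspensions made from 3-5 colonies off 24-72 h SD agar plates in saline. They were diluted by OD630 standard curve in RPMI 1640 (0.2% dextrose, 0.03% glutamine, 0.165 M MOPS, pH 7.0) to 1.5 × 10³ CFU/ml. Twofold dilutions (11 concentrations, 20% DMSO-saline) run in duplicate. OD530 read before and after 35°C, 48 h. Line values are top test concentrations; no-growth endpoints give MIC/MFC.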

Candida albicans [6] = assay: Antifungal activity against Candida albicans ATCC 90028 at 68.3 uM after 48 hrs by CLSI method; type: functional, organism-based; outline: as §2
Pichia kudriavzevii [7] = assay: Antifungal activity against Candida krusei ATCC 6258 at 68.3 uM after 48 hrs by CLSI method; type: functional, organism-based; outline: as §3
Candida albicans [8] = assay: Antifungal activity against Candida albicans ATCC 32354 at 68.3 uM after 48 hrs by CLSI method; type: functional, organism-based; outline: as §2
[9] = system: Trichophyton mentagrophytes; assay: Antifungal activity against Trichophyton mentagrophytes ATCC 9533 by CLSI method; type: functional, organism-based; outline: as §1
Nakaseomyces glabratus = assay: Antifungal activity against Candida glabrata ATCC 90030 at 68.3 uM after 48 hrs by CLSI method; type: functional, organism-based; outline: as §2
Trichophyton rubrum [10] = assay: Antifungal activity against Trichophyton rubrum ATCC MYA-4438 by CLSI method; type: functional, organism-based; outline: as §1
Candida tropicalis [11] = assay: Antifungal activity against Candida tropicalis ATCC 750 after 48 hrs by CLSI method; type: functional, organism-based; conditions: ATCC 750, 48 h; outline: as §3
Aspergillus fumigatus [12] = assay: Antifungal activity against Aspergillus fumigatus ATCC 90906 at 68.3 uM after 48 hrs by CLSI method; type: functional, organism-based
Aspergillus fumigatus [13] = assay: Antifungal activity against Aspergillus fumigatus ATCC 204305 at 68.3 uM after 48 hrs by CLSI method; type: functional, organism-based
Pichia kudriavzevii [14] = assay: Antifungal activity against Candida krusei ATCC 6258 after 48 hrs by CLSI method; type: functional, organism-based; conditions: ATCC 6258, 48 h; outline: as §2
Aspergillus niger [15] = assay: Antifungal activity against Aspergillus niger ATCC 16404 after 48 h by CLSI method; conditions: ATCC 16404, 48 h
Aspergillus fumigatus [16] = assay: Antifungal activity against Aspergillus fumigatus ATCC 204305 after 48 h by CLSI method; conditions: ATCC 204305, 48 h
Trichophyton rubrum [17] = assay: Antifungal activity against Trichophyton rubrum ATCC 10218 by CLSI method; type: functional, organism-based; outline: as §1
Candida albicans [18] = assay: Antifungal activity against Fluconazole resistant Candida albicans clinical isolate 17 after 48 hrs by CLSI method; type: functional, organism-based
Outline: (§4)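 CLSI broth microdilution. Colonies from 24–72 h SD agar suspended in saline and sized by OD630 standard curve. Inoculum 1.5 × 10³ CFU/ml (final) in RPMI 1640 (0.2% dextrose, 0.03% glutamine, 0.165 M MOPS, pH 7.0). Twofold dilutions (11 levels) from 20% DMSO-saline, in duplicate. 35°C for 48 h, OD530 read before and after. IC50 fitted from % growth. MIC: no detectable growth. MFC: subculture onto SD agar.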

Aspergillus fumigatus [19] = assay: Antifungal activity against Aspergillus fumigatus ATCC 90906 after 48 h by CLSI method; conditions: ATCC 90906, 48 h
Candida albicans [20] = assay: Antifungal activity against Fluconazole resistant Candida albicans isolate 1 at 68.3 uM after 48 hrs by CLSI method; type: functional, organism-based
Outline: (§5)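 Candida in CLSI broth microdilution. Saline colony suspension set to 1.5 × 10³ CFU/ml (final) in MOPS-buffered RPMI 1640, pH 7.0. Test agent given as twofold serial dilutions in 20% DMSO-saline, duplicate wells. 35°C for 48 h. Growth read as OD530 before and after incubation. Percent inhibition scored at the highest test concentration.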

Candida albicans [21] = assay: Antifungal activity against Fluconazole resistant Candida albicans isolate 17 at 68.3 uM after 48 hrs by CLSI method; type: functional, organism-based; outline: as §5
Candida albicans [22] = assay: Antifungal activity against Candida albicans ATCC 60193 after 48 hrs by CLSI method; type: functional, organism-based; conditions: ATCC 60193, 48 h; outline: as §4
Candida albicans [23] = assay: Antifungal activity against Candida albicans ATCC 90028 after 48 hrs by CLSI method; type: functional, organism-based; conditions: ATCC 90028, 48 h; outline: as §4
Cryptococcus neoformans [24] = assay: Antifungal activity against Cryptococcus neoformans ATCC 66031 after 72 hrs by CLSI method; type: functional, organism-based; conditions: ATCC 66031, 72 h
Outline: (§6)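 SD broth replaced RPMI because growth in RPMI was poor; other CLSI conditions were kept. Inoculum was 1.5 × 10³ CFU/ml from colonies on SD agar, checked by plating. Twofold serial dilutions (11 concentrations) in 20% DMSO-saline were tested in duplicate. OD530 was read before and after incubation at 35°C for 72 h. Percent growth gave IC50; the MIC is the lowest concentration with no detectable growth.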

Candida tropicalis [25] = assay: Antifungal activity against Candida tropicalis ATCC 750 at 68.3 uM after 48 hrs by CLSI method; type: functional, organism-based; outline: as §3
Candida albicans [26] = assay: Antifungal activity against Candida albicans ATCC 200955 after 48 hrs by CLSI method; type: functional, organism-based; conditions: ATCC 200955, 48 h; outline: as §4
Candida albicans [27] = assay: Antifungal activity against Candida albicans ATCC 14053 after 48 hrs by CLSI method; type: functional, organism-based; conditions: ATCC 14053, 48 h; outline: as §4
Candida albicans [28] = assay: Antifungal activity against Fluconazole resistant Candida albicans clinical isolate 1 after 48 hrs by CLSI method; type: functional, organism-based; outline: as §4
Candida albicans [29] = assay: Antifungal activity against Candida albicans ATCC 14053 at 68.3 uM after 48 hrs by CLSI method; type: functional, organism-based
Aspergillus niger [30] = assay: Antifungal activity against Aspergillus niger ATCC 16404 at 68.3 uM after 48 hrs by CLSI method; type: functional, organism-based
Cryptococcus neoformans [31] = assay: Antifungal activity against Cryptococcus neoformans ATCC 90113 after 72 hrs by CLSI method; type: functional, organism-based; conditions: ATCC 90113, 72 h; outline: as §6
Candida parapsilosis [32] = assay: Antifungal activity against Candida parapsilosis ATCC 22019 at 68.3 uM after 48 hrs by CLSI method; type: functional, organism-based; outline: as §3
Aspergillus flavus = assay: Antifungal activity against Aspergillus flavus ATCC 204304 after 48 h by CLSI method; conditions: ATCC 204304, 48 h
Candida albicans [33] = assay: Antifungal activity against Candida albicans ATCC 32354 after 48 hrs by CLSI method; type: functional, organism-based; conditions: ATCC 32354, 48 h; outline: as §4

CN(C/C=C/C#CC(C)(C)C)Cc1cccc2ccccc12 [TERBINAFINE]
IC50 [1]: < 0.02 µM | MFC [1]: 0.27 µM (≈ 0.0787 µg/mL) | MIC [1]: 0.17 µM (≈ 0.0495 µg/mL) | Activity (Trichophyton rubrum [2]): inactive | Activity (Candida albicans [3]): inactive | Activity (Candida albicans [4]): inactive | IC50 (Candida parapsilosis [5]): 0.4 µM | MIC (Candida parapsilosis [5]): 42.9 µM (≈ 12.5 µg/mL) | Activity (Candida albicans [6]): inactive | Activity (Pichia kudriavzevii [7]): inactive | Activity (Candida albicans [8]): inactive | IC50 [9]: < 0.02 µM | MFC [9]: 0.27 µM (≈ 0.0787 µg/mL) | MIC [9]: 0.05 µM (≈ 0.0146 µg/mL) | Activity (Nakaseomyces glabratus): inactive | IC50 (Trichophyton rubrum [10]): 4.2 µM | MIC (Trichophyton rubrum [10]): 21.4 µM (≈ 6.24 µg/mL) | IC50 (Candida tropicalis [11]): 45.4 µM | Activity (Aspergillus fumigatus [12]): inactive | Activity (Aspergillus fumigatus [13]): inactive | IC50 (Pichia kudriavzevii [14]): > 68.3 µM | IC50 (Aspergillus niger [15]): 0.7 µM | MIC (Aspergillus niger [15]): 2.1 µM (≈ 0.612 µg/mL) | IC50 (Aspergillus fumigatus [16]): 1.1 µM | MIC (Aspergillus fumigatus [16]): 4.3 µM (≈ 1.25 µg/mL) | IC50 (Trichophyton rubrum [17]): < 0.02 µM | MFC (Trichophyton rubrum [17]): 0.13 µM (≈ 0.0379 µg/mL) | MIC (Trichophyton rubrum [17]): 0.1 µM (≈ 0.0291 µg/mL) | IC50 (Candida albicans [18]): > 68.3 µM | IC50 (Aspergillus fumigatus [19]): 1 µM | MIC (Aspergillus fumigatus [19]): 4.3 µM (≈ 1.25 µg/mL) | Activity (Candida albicans [20]): inactive | Activity (Candida albicans [21]): inactive | IC50 (Candida albicans [22]): 5.3 µM | IC50 (Candida albicans [23]): 10.8 µM | IC50 (Cryptococcus neoformans [24]): 0.4 µM | MFC (Cryptococcus neoformans [24]): 8.6 µM (≈ 2.51 µg/mL) | MIC (Cryptococcus neoformans [24]): 4.3 µM (≈ 1.25 µg/mL) | Activity (Candida tropicalis [25]): inactive | IC50 (Candida albicans [26]): 3.1 µM | MIC (Candida albicans [26]): 51.5 µM (≈ 15 µg/mL) | IC50 (Candida albicans [27]): 13.7 µM | IC50 (Candida albicans [28]): 11.2 µM | Activity (Candida albicans [29]): inactive | Activity (Aspergillus niger [30]): inactive | IC50 (Cryptococcus neoformans [31]): 0.5 µM | MFC (Cryptococcus neoformans [31]): 1.1 µM (≈ 0.321 µg/mL) | MIC (Cryptococcus neoformans [31]): 1.1 µM (≈ 0.321 µg/mL) | Activity (Candida parapsilosis [32]): inactive | IC50 (Aspergillus flavus): 0.3 µM | MFC (Aspergillus flavus): 8.6 µM (≈ 2.51 µg/mL) | MIC (Aspergillus flavus): 2.1 µM (≈ 0.612 µg/mL) | IC50 (Candida albicans [33]): 2.6 µM
